Legend:
Format in all cases: functional
H4 [1] = experiment: Increase in light chain 3-GFP+ autophagosome vesicle number per cell in human H4 cells at 6.8 uM after 24 hrs by high throughput fluorescence microscopy relative to control
In short: (§1)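 H4 cells stably expressing LC3-GFP were grown in DMEM with 10% FBS and 2 mM L-glutamine at 37°C, 5% CO2. They were exposed to each compound for 24 h, with DMSO as negative and rapamycin as positive control. Cells were then fixed in 4% paraformaldehyde and stained with 3 μg/ml DAPI. High-throughput fluorescence imaging scored LC3-GFP spot number, size and intensity, expressed relative to DMSO. Mean ± SD of triplicates; experiments repeated three times.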

H4 [2] = experiment: Increase in light chain 3-GFP+ autophagosome vesicle area per cell in human H4 cells at 6.8 uM after 24 hrs by high throughput fluorescence microscopy relative to control
In short: (§2)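 H4 cells stably expressing LC3-GFP, seeded in 96-well plates and exposed to compound for 24 h; screening concentrations were 3–12 μM, with rapamycin 0.22 μM and bafilomycin A1 0.40 μM. Cells fixed in 4% paraformaldehyde and stained with 3 μg/ml DAPI. Number, size and intensity of LC3-GFP spots measured by high-throughput fluorescence microscopy and expressed as percent of DMSO-treated wells. Rapamycin was the positive control. Triplicate wells, mean ± SD; experiments repeated three times.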

H4 [3] = experiment: Increase in light chain 3-GFP+ autophagosome vesicle intensity per cell in human H4 cells at 6.8 uM after 24 hrs by high throughput fluorescence microscopy relative to control; in short: as §1
H4 [4] = experiment: Induction of light chain 3-GFP level in human H4 cells at 6.8 uM after 24 hrs by high throughput fluorescence microscopy relative to control
In short: (§3)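 H4 cells stably expressing LC3-GFP, grown in DMEM with 10% FBS, penicillin/streptomycin and 2 mM L-glutamine at 37°C, 5% CO2. Cells were seeded in 96-well plates and exposed to library compounds at 3–12 μM for 24 h, then fixed in 4% paraformaldehyde and stained with 3 μg/ml DAPI. LC3-GFP spot number, size and intensity were measured by high-throughput fluorescence microscopy and expressed relative to DMSO. Triplicates, mean ± SD.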

H4 [5] = experiment: Induction of light chain 3-GFP level in human H4 cells at 4.9 uM after 24 hrs by high throughput fluorescence microscopy relative to control
In short: (§4)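 H4 cells stably expressing LC3-GFP, kept in DMEM/10% FBS at 37°C, 5% CO2, were seeded in 96-well plates and exposed to compound for 24 h. Cells were then fixed in 4% paraformaldehyde and stained with 3 μg/ml DAPI. Automated fluorescence microscopy scored the number, size and intensity of LC3-GFP spots. Values are percent of DMSO wells, in triplicate, mean ± SD. Rapamycin served as positive control.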

H4 [6] = experiment: Increase in light chain 3-GFP+ autophagosome vesicle area per cell in human H4 cells at 4.9 uM after 24 hrs by high throughput fluorescence microscopy relative to control
In short: (§5)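 H4 cells stably expressing LC3-GFP, seeded in 96-well plates and exposed to compound for 24 h; fixed in 4% paraformaldehyde, nuclei stained with 3 μg/ml DAPI. Automated fluorescence microscopy scored number, size and intensity of LC3-GFP spots; values expressed relative to DMSO-treated wells, rapamycin positive control. Triplicate wells, mean ± SD; experiments repeated three times.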

H4 [7] = experiment: Increase in light chain 3-GFP+ autophagosome vesicle intensity per cell in human H4 cells at 4.9 uM after 24 hrs by high throughput fluorescence microscopy relative to control; in short: as §5
H4 [8] = experiment: Increase in light chain 3-GFP+ autophagosome vesicle number per cell in human H4 cells at 4.9 uM after 24 hrs by high throughput fluorescence microscopy relative to control; in short: as §4
H4 [9] = experiment: Increase in light chain 3-GFP+ autophagosome vesicle number per cell in human H4 cells at 6.4 uM after 24 hrs by high throughput fluorescence microscopy relative to control; in short: as §1
H4 [10] = experiment: Increase in light chain 3-GFP+ autophagosome vesicle area per cell in human H4 cells at 6.4 uM after 24 hrs by high throughput fluorescence microscopy relative to control; in short: as §2
H4 [11] = experiment: Increase in light chain 3-GFP+ autophagosome vesicle intensity per cell in human H4 cells at 6.4 uM after 24 hrs by high throughput fluorescence microscopy relative to control; in short: as §1
H4 [12] = experiment: Decrease in FYVE-RFP+ vesicle intensity per cell in human H4 cells after 2 hrs relative to control; parameters: concentration or dose not given beside the values
In short: (§6)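 H4 cells stably expressing FYVE-RFP (H4-FYVE), grown in DMEM with 10% FBS, penicillin/streptomycin and 2 mM L-glutamine at 37°C, 5% CO2, seeded in 96-well plates and exposed to compound. Fixed in 4% paraformaldehyde, nuclei stained with 3 μg/ml DAPI, FYVE-RFP+ vesicles quantified by high-throughput fluorescence microscopy against DMSO control. Triplicate wells, mean ± SD.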

H4 [13] = experiment: Decrease in FYVE-RFP+ vesicle intensity per cell in human H4 cells after 4 hrs relative to control; parameters: concentration or dose not given beside the values; in short: as §6
H4 [14] = experiment: Decrease in FYVE-RFP+ vesicle intensity per cell in human H4 cells after 8 hrs relative to control; parameters: concentration or dose not given beside the values; in short: as §6
H4 [15] = experiment: Increase in long-lived protein degradation in human H4 cells after 1 hr relative to control; parameters: concentration or dose not given beside the values
H4 [16] = experiment: Increase in long-lived protein degradation in human H4 cells after 2 hrs relative to control; parameters: concentration or dose not given beside the values
H4 [17] = experiment: Increase in long-lived protein degradation in human H4 cells after 4 hrs relative to control; parameters: concentration or dose not given beside the values
H4 [18] = experiment: Increase in long-lived protein degradation in human H4 cells after 24 hrs relative to control; parameters: concentration or dose not given beside the values
H4 [19] = experiment: Induction of light chain 3-GFP level in human H4 cells at 6.4 uM after 24 hrs by high throughput fluorescence microscopy relative to control; in short: as §3
H4 [20] = experiment: Increase in light chain 3-GFP+ autophagosome vesicle number per cell in human H4 cells at 7.6 uM after 24 hrs by high throughput fluorescence microscopy relative to control; in short: as §1
H4 [21] = experiment: Increase in light chain 3-GFP+ autophagosome vesicle area per cell in human H4 cells at 7.6 uM after 24 hrs by high throughput fluorescence microscopy relative to control; in short: as §2
H4 [22] = experiment: Increase in light chain 3-GFP+ autophagosome vesicle intensity per cell in human H4 cells at 7.6 uM after 24 hrs by high throughput fluorescence microscopy relative to control; in short: as §1
H4 [23] = experiment: Induction of light chain 3-GFP level in human H4 cells at 7.6 uM after 24 hrs by high throughput fluorescence microscopy relative to control; in short: as §3
H4 [24] = experiment: Increase in light chain 3-GFP+ autophagosome vesicle number per cell in human H4 cells at 8.5 uM after 24 hrs by high throughput fluorescence microscopy relative to control; in short: as §3
H4 [25] = experiment: Increase in light chain 3-GFP+ autophagosome vesicle area per cell in human H4 cells at 8.5 uM after 24 hrs by high throughput fluorescence microscopy relative to control; in short: as §2
H4 [26] = experiment: Increase in light chain 3-GFP+ autophagosome vesicle intensity per cell in human H4 cells at 8.5 uM after 24 hrs by high throughput fluorescence microscopy relative to control; in short: as §1
H4 [27] = experiment: Induction of light chain 3-GFP level in human H4 cells at 8.5 uM after 24 hrs by high throughput fluorescence microscopy relative to control; in short: as §3
H4 [28] = experiment: Increase in light chain 3-GFP+ autophagosome vesicle number per cell in human H4 cells at 3.8 uM after 24 hrs by high throughput fluorescence microscopy relative to control; in short: as §5
H4 [29] = experiment: Increase in light chain 3-GFP+ autophagosome vesicle area per cell in human H4 cells at 3.8 uM after 24 hrs by high throughput fluorescence microscopy relative to control; in short: as §5
H4 [30] = experiment: Increase in light chain 3-GFP+ autophagosome vesicle intensity per cell in human H4 cells at 3.8 uM after 24 hrs by high throughput fluorescence microscopy relative to control; in short: as §5
H4 [31] = experiment: Induction of light chain 3-GFP level in human H4 cells at 3.8 uM after 24 hrs by high throughput fluorescence microscopy relative to control; in short: as §4

`COc1cc(/C=C/C(=O)CC(=O)/C=C/c2ccc(O)c(OC)c2)ccc1O` [CURCUMIN] was tested, and the Activity (H4 [1]) was 59.32%, the Activity (H4 [2]) was 228.38% and the Activity (H4 [3]) was 249.22%. The Activity (H4 [4]) was 59.32%.

`C=C1[C@@H](C)[C@H]2[C@H](Cc3ccccc3)NC(=O)[C@]23[C@H](OC(C)=O)/C=C/[C@@](C)(O)C(=O)[C@@H](C)C/C=C/[C@H]3[C@@H]1O` [CYTOCHALASIN D] was tested, and the Activity (H4 [5]) was 71.84%, the Activity (H4 [6]) was 306.27% and the Activity (H4 [7]) was 378.77%. For the same compound, the Activity (H4 [8]) was 258.44%.

Compound `CNC(=O)[C@H](Cc1c[nH]c2ccccc12)NC(=O)[C@@H](CC(=O)NO)CC(C)C` [ILOMASTAT] has an Activity (H4 [9]) of 154.31%, an Activity (H4 [10]) of 171.42% and an Activity (H4 [11]) of 196.42%. The Activity (H4 [12]) was 30.69%, the Activity (H4 [13]) was 32.3% and the Activity (H4 [14]) was 25.77%. It also gave an Activity (H4 [15]) of 129.48%, an Activity (H4 [16]) of 115.08% and an Activity (H4 [17]) of 104.88%. The Activity (H4 [18]) was 107.46% and the Activity (H4 [19]) was 143.94%.

With `Oc1ccc(-c2nc(-c3ccc(F)cc3)c(-c3ccncc3)[nH]2)cc1` [SB-202190] the Activity (H4 [20]) was 151.97%, the Activity (H4 [21]) was 160.87% and the Activity (H4 [22]) was 169.71%. The Activity (H4 [23]) was 91.14%.

`Cc1coc2c1C(=O)C(=O)c1c-2ccc2c1CCCC2(C)C` [TANSHINONE IIA] gave an Activity (H4 [24]) of 210.24%, an Activity (H4 [25]) of 264.51% and an Activity (H4 [26]) of 273.72%. The Activity (H4 [27]) was 79.77%.

Work on `C/C=C(/C)C(=O)O[C@H]1C(C)=C2[C@H]([C@@H]1OC(=O)CCCCCCC)[C@@](C)(OC(C)=O)C[C@H](OC(=O)CCC)[C@@]1(O)[C@H]2OC(=O)[C@@]1(C)O` [THAPSIGARGIN] yielded an Activity (H4 [28]) of 193.06%, an Activity (H4 [29]) of 199.81% and an Activity (H4 [30]) of 187.15%. The Activity (H4 [31]) was 63.77%.
